Measured values: article PMC2978023 (Journal of immunology (Baltimore, Md. : 1950), 2008)
Like-named read-outs stand apart in the source and are kept apart here. Peptide text beside a SMILES is read from it. * marks the point of attachment. Cbz = O=C(OCc1ccccc1)*

What was measured:
[1] = test system: αMβ2; assay: αMβ2 clustering on PMNs, fluorescence microscopy; assay type: cell-based, human; settings: Plg 1 μM + inhibitor, 4 h, 37 °C; MβCD 5 mM, peptide 18 0.5 μM, H7 300 μM, BDM 20 mM, cytochalasin D 10 μM, calpain inhibitor III 10 μM
In short: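 Human PMNs were exposed to ligands (proteins 1 μM, peptides 100 μM) for 4 h at 37°C, or to 1 μM Plg together with clustering inhibitors at the final concentrations used in apoptosis assays. Cells were fixed in 4% paraformaldehyde and stained with anti-αM mAb OKMI plus Alexa 488 goat anti-mouse IgG. They were cytospun, mounted and imaged by fluorescence microscopy (×40/0.7 NA); PMNs came from four donors.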

[2] = test system: αMβ2 on PMN; assay: Soluble Alexa 488-labeled ligand binding to PMN, FACS; set-up: species or system human; settings: clustering inhibitor, 1 h, 37 °C, mean ± SEM, n = 3
In short: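 Human PMNs were incubated for 1 h at 37°C in HBSS/Ca²⁺/Mg²⁺ with soluble Alexa 488-labelled Plg or Fg, with or without clustering inhibitors. After two buffer washes, bound ligand was read by FACS; mean ± SEM, n = 3.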

[3] = test system: human PMNs; settings: for PMN early/late apoptosis (% annexin V+ cells), inhibitor + Fg: clustering inhibitor + Fg 1 μM; for PMN early/late apoptosis (% annexin V+ cells), inhibitor + Fg / PMN early/late apoptosis (% annexin V+ cells), inhibitor + P1 / PMN early/late apoptosis (% annexin V+ cells), inhibitor + P2-C / PMN early/late apoptosis (% annexin V+ cells), inhibitor + Plg: mean ± SEM, n = 5; for PMN early/late apoptosis (% annexin V+ cells), inhibitor + P1: clustering inhibitor + P1 100 μM; for PMN early/late apoptosis (% annexin V+ cells), inhibitor + P2-C: clustering inhibitor + P2-C 100 μM; for PMN early/late apoptosis (% annexin V+ cells), inhibitor + Plg: clustering inhibitor + Plg 1 μM
[4] = molecular target: recombinant purified integrin αMβ2 (Homo sapiens, UniProt P05107+P11215); assay: Solid-phase binding to purified αMβ2; settings: data not shown; test format not stated
In short: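 Purified recombinant αMβ2, αM or β2 (from HEK293 lines) was coated overnight at 4°C in TBS with 10 mM n-octyl-β-D-glucopyranoside and postcoated with 0.5% PVP for 1 h at 37°C. Biotinylated Plg or Ang(1–4) (0–10 μM) was bound for 2 h at 37°C in the same buffer plus 1 mM CaCl₂/MgCl₂. Binding was detected with alkaline phosphatase–avidin and pNPP at A405. Kd came from a one-site binding fit.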

Chain of recombinant purified integrin αMβ2 (P05107 23-769, other chains not shown): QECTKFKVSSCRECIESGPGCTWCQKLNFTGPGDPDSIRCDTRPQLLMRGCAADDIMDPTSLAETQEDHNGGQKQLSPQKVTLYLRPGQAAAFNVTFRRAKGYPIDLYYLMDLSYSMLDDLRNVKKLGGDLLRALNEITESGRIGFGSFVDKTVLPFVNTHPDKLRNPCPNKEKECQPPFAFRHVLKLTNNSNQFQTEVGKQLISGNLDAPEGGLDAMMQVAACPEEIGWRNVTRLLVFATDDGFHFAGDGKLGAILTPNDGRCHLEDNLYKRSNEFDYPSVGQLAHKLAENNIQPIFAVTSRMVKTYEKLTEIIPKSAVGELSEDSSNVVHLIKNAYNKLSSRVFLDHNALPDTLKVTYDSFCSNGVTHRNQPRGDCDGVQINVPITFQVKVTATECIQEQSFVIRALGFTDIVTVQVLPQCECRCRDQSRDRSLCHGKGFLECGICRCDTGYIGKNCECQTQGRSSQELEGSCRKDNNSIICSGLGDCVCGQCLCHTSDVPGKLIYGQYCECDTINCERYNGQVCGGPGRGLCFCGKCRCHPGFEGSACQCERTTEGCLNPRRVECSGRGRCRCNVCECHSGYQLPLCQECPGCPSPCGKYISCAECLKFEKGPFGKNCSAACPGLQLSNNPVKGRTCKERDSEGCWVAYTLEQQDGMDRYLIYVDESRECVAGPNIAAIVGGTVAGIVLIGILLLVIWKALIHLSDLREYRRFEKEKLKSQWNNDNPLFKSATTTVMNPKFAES

ligand binding, inhibitor, no ligand (background) [2] [MFI]	recognition by αMβ2 [4]	Compound	effect on Plg-dependent αMβ2 clustering [1]	PMN early/late apoptosis (% annexin V+ cells), inhibitor + Fg ([3]; 16 h, 37 °C) [%]	PMN early/late apoptosis (% annexin V+ cells), inhibitor + P1 ([3]; 16 h, 37 °C) [%]	PMN early/late apoptosis (% annexin V+ cells), inhibitor + P2-C ([3]; 16 h, 37 °C) [%]	PMN early/late apoptosis (% annexin V+ cells), inhibitor + Plg ([3]; 16 h, 37 °C) [%]	effect on Plg-dependent PMN survival (in words) ([3]; PMN with Plg, 16 h, 37 °C)	effect on Plg-dependent PMN survival (in words) [3]
2.90 ± 0.5	–	CC(=O)C(C)=NO [BDM, 2,3-butanedione 2-monoxime]	blocked or significantly reduced	98.7 ± 24	85.4 ± 20	97.8 ± 22	99.2 ± 24	–	–
3.4 ± 0.4	–	CC(C)[C@H](NC(=O)OCc1ccccc1)C(=O)N[C@H](C=O)Cc1ccccc1 [Calpain inhibitor III] (Cbz-Val-Phe-aldehyde)	blocked or significantly reduced	88.9 ± 23	94.5 ± 22	74.7 ± 19	97.1 ± 22	–	–
3.2 ± 0.6	–	CC1CNCCN1S(=O)(=O)c1cccc2cnccc12.Cl.Cl (stereo not drawn) [H7, 1-(5-isoquinolinylsulfonyl)-2-methylpiperazine dihydrochloride]	blocked or significantly reduced	62.3 ± 16	60.1 ± 14	78.6 ± 17	79.2 ± 18	–	–
–	–	COc1cccc(-c2cc(=O)c3ccccc3o2)c1N [PD 98059]	–	–	–	–	–	reduced Plg-dependent PMN survival, but to a lesser extent than the Akt inhibitor	–
–	–	NCCCCCC(=O)O [ε-aminocaproic acid]	–	–	–	–	–	–	reduced
–	is recognized by this integrin	Ang([1]–[3]): angiostatin fragment which lacks kringle 4; Calbiochem	–	–	–	–	–	–	–

Compound	ligand binding, inhibitor, no ligand (background) [2] [MFI]	recognition by αMβ2 [4]	effect on Plg-dependent αMβ2 clustering [1]	PMN early/late apoptosis (% annexin V+ cells), inhibitor + Fg ([3]; 16 h, 37 °C) [%]	PMN early/late apoptosis (% annexin V+ cells), inhibitor + P1 ([3]; 16 h, 37 °C) [%]	PMN early/late apoptosis (% annexin V+ cells), inhibitor + P2-C ([3]; 16 h, 37 °C) [%]	PMN early/late apoptosis (% annexin V+ cells), inhibitor + Plg ([3]; 16 h, 37 °C) [%]	effect on Plg-dependent PMN survival (in words) ([3]; PMN with Plg, 16 h, 37 °C)	effect on Plg-dependent PMN survival (in words) [3]
C=C1[C@@H](C)[C@H]2[C@H](Cc3ccccc3)NC(=O)[C@]23[C@H](OC(C)=O)/C=C/[C@@](C)(O)C(=O)[C@@H](C)C/C=C/[C@H]3[C@@H]1O [Cytochalasin D, cytochalasin D]	2.3 ± 0.3	–	blocked or significantly reduced	55.5 ± 18	66.07 ± 15	77.4 ± 16	66.6 ± 15	–	–
